Assays:
Adenosine receptor A2a [1] = target: T1, Adenosine receptor A2a (Homo sapiens, UniProt P29274); experiment: Inhibition of [3H]ZM-241385 binding to human adenosine A2a receptor expressed in CHO cells; (n=3 - 6); format: cell-based
In short: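 Membranes from human A2A-transfected CHO cells, pretreated with adenosine deaminase. 50 µg protein incubated 60 min at 4 °C in 50 mM Tris HCl, 10 mM MgCl₂, pH 7.4 with [³H]ZM241385 and 6–8 concentrations of test ligand. Nonspecific binding defined with 1 µM ZM241385. Separated by filtration, counted by scintillation. Ki via Cheng–Prusoff.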

Adenosine receptor A1 = target: T2, Adenosine receptor A1 (Homo sapiens, UniProt P30542); experiment: Inhibition of [3H]DPCPX binding to human adenosine A1 receptor expressed in CHO cells; (n=3 - 6); format: cell-based
T2 sequence (P30542 whole entry): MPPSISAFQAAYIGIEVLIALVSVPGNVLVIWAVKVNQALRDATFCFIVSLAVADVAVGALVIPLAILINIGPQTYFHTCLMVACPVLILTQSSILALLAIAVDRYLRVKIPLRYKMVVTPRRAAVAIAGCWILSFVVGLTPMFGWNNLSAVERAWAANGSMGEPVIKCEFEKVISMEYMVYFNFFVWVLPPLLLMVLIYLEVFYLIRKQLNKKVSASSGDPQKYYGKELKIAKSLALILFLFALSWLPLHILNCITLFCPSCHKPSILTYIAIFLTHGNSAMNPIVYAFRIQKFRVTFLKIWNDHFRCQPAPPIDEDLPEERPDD
In short: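 Membranes from human A1-transfected CHO cells, pretreated with adenosine deaminase 3 IU/ml for 30 min at 37 °C. 50 µg protein incubated 120 min at 25 °C in 50 mM Tris HCl pH 7.4 with 1 nM [³H]DPCPX and 6–8 concentrations of test ligand. Nonspecific binding defined with 10 µM CHA. Separated by GF/B filtration, counted by scintillation. Ki via Cheng–Prusoff.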

Adenosine receptor A3 [2] = target: T3, Adenosine receptor A3 (Homo sapiens, UniProt P0DMS8); experiment: Inhibition of [3H]MRE3008-F20 binding to human adenosine A3 receptor expressed in CHO cells; (n=3 - 6); format: cell-based
T3 sequence (P0DMS8 whole entry): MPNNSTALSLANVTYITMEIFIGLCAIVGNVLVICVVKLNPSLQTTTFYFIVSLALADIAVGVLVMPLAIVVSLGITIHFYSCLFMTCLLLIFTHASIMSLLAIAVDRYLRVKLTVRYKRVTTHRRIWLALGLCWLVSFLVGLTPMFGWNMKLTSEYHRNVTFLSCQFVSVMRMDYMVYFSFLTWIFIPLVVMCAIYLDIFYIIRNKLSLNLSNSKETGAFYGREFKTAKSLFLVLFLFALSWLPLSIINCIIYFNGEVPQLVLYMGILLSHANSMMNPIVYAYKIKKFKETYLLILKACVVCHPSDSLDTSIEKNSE

Adenosine receptor A2b = target: T4, Adenosine receptor A2b (Homo sapiens, UniProt P29275); experiment: Inhibition of 100 nM-NECA stimulation of cAMP levels in human adenosine A2b receptor expressing CHO cells; format: cell-based
T4 sequence (P29275 whole entry): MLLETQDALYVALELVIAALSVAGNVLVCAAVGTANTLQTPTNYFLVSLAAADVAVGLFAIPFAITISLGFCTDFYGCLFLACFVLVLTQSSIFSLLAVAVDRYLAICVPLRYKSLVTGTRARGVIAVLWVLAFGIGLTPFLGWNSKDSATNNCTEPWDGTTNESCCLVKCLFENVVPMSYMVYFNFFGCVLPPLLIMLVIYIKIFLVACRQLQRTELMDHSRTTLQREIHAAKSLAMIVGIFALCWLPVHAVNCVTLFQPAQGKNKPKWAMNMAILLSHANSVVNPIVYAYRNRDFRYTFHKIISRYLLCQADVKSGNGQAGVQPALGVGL
In short: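 CHO cells stably transfected with human A2B receptor, grown in DMEM/F12 with 10% FCS and G418, 37 °C. Cells trypsinised and suspended at 1 × 10⁶ cells/assay in pH 7.4 buffer with 2 IU/ml adenosine deaminase and Ro 20-1724. Preincubated 10 min at 37 °C, then challenged with 100 nM NECA. Stopped with cold 6% TCA. cAMP measured by competitive binding to [³H]cAMP with adrenal binding protein. IC50 from sigmoid nonlinear regression.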

[3] = target: T5, Adenosine receptor A2b (Homo sapiens) (UniProt P29275); experiment: Percent inhibition of human adenosine A2b receptor expressed in CHO cells; format: cell-based; design: concentration or dose not given beside the values; conditions: concentration not given here
T5 sequence (whole entry): T4 sequence (P29275 whole entry)

[4] = target: T6, Adenosine receptor A1 (Homo sapiens) (UniProt P30542); experiment: Percent inhibition [3H]DPCPX binding to human adenosine A1 receptor expressed in CHO cells; (n=3 - 6); format: cell-based; design: concentration or dose not given beside the values; conditions: concentration not given here
T6 sequence (whole entry): T2 sequence (P30542 whole entry)

Adenosine receptor A2a [5] = target: T1, Adenosine receptor A2a; experiment: Percent inhibition of [3H]ZM-241385 binding to human adenosine 2Aa receptor expressed in CHO cells; (n=3 - 6); format: cell-based; design: concentration or dose not given beside the values; conditions: concentration not given here
[6] = target: T6, Adenosine receptor A1 (Homo sapiens); experiment: Percentage inhibition of [3H]DPCPX binding to human adenosine A1 receptor expressed in CHO cells; (n=3 - 6); format: cell-based; conditions: concentration not given here
Adenosine receptor A3 [7] = target: T3, Adenosine receptor A3; experiment: Inhibition of cAMP accumulation in human adenosine A3 receptor assay as inhibition of Cl-IB-MECA; format: functional

T1 sequence (P29274 whole entry): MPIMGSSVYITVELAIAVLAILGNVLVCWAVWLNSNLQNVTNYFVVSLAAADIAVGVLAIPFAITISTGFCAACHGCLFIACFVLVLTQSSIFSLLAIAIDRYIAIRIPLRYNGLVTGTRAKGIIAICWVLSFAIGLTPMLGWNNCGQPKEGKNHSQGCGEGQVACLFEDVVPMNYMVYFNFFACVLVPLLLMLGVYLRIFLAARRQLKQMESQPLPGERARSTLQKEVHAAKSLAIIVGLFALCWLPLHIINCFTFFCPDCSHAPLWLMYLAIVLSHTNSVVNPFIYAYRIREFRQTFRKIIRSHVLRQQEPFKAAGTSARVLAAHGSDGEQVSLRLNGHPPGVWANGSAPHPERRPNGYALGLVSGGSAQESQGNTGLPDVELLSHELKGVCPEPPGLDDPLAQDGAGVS

Row | Structure (SMILES) | Ki (Adenosine receptor A2a [1]) | Ki (Adenosine receptor A1) | Ki (Adenosine receptor A3 [2]) | IC50 (Adenosine receptor A2b) | inhibition [3] | inhibition [4] | inhibition (Adenosine receptor A2a [5]) | inhibition [6] | Ki (Adenosine receptor A3 [7])
1 | Oc1nc2ccccc2c2nn(-c3ccccc3)cc12 | > 1000 nM | > 1000 nM | 27 nM | > 1000 nM | 1% |  | 2% | 5% | 55 nM
2 | Cc1ccc(-n2cc3c(O)nc4ccccc4c3n2)cc1 |  |  |  |  | 2% | 3% | 1% |  | 
3 | Oc1nc2ccccc2c2nn(-c3ccccc3Cl)cc12 | > 1000 nM | > 1000 nM | 44 nM | > 1000 nM | 8% | 3% | 1% |  | 
4 | CCc1ccc(-n2cc3c(O)nc4ccccc4c3n2)cc1 |  |  |  |  | 13% | 12% | 1% |  | 
5 | c1ccc(CNc2nc3ccccc3c3nn(-c4ccccc4)cc23)cc1 | > 1000 nM | > 1000 nM | 125 nM | > 1000 nM | 1% | 4% | 2% |  | 
6 | c1ccc(-n2cc3cnc4ccccc4c3n2)cc1 | > 1000 nM | > 1000 nM | 212 nM | > 1000 nM | 1% | 5% | 3% |  | 
7 | CCc1ccc(-n2cc3c(=O)[nH]c4ccccc4c3n2)cc1 | > 1000 nM | > 1000 nM | 157 nM | > 1000 nM |  |  |  |  | 

The remaining lines, values ahead:

Row | Ki (Adenosine receptor A2a [1]) | Ki (Adenosine receptor A1) | Ki (Adenosine receptor A3 [2]) | IC50 (Adenosine receptor A2b) | inhibition [3] | inhibition [4] | inhibition (Adenosine receptor A2a [5]) | inhibition [6] | Ki (Adenosine receptor A3 [7]) | Structure (SMILES)
8 | > 1000 nM | > 1000 nM | 19 nM | > 1000 nM | 1% | 4% | 1% |  |  | Oc1nc2ccccc2c2nn(-c3ccc(Cl)cc3)cc12
9 | > 1000 nM | > 1000 nM | 166 nM | > 1000 nM | 10% | 16% | 5% |  |  | COc1nc2ccccc2c2nn(-c3ccccc3)cc12
10 | > 1000 nM | > 1000 nM | 16 nM | > 1000 nM | 2% | 1% | 1% |  | 42 nM | COc1ccc(-n2cc3c(O)nc4ccccc4c3n2)cc1
11 | > 1000 nM | > 1000 nM |  | > 1000 nM |  |  |  |  |  | Cc1ccc(-n2cc3c(=O)[nH]c4ccccc4c3n2)cc1
12 | > 1000 nM | > 1000 nM | 220 nM | > 1000 nM | 11% | 14% | 8% |  |  | Sc1nc2ccccc2c2nn(-c3ccccc3)cc12
13 | > 1000 nM | > 1000 nM | 27 nM | > 1000 nM | 10% | 10% | 10% |  |  | Oc1nc2ccccc2c2nn(-c3ccc(F)cc3)cc12

From ChEMBL document CHEMBL1140344, “New 2-arylpyrazolo[4,3-c]quinoline derivatives as potent and selective human A3 adenosine receptor antagonists” (J Med Chem, 2005)
